Hits are enriched below; roughly 2.3% of the tested compounds scored in any of these assays.
TRPC4 agonist = activators of mouse TRPC4 channel | 0.49% of 310,000 active | B-score at 10 µM | HEK293 TRPC4beta/mu-opioid, Fluo4 calcium fluorescence; hits give high values | Q9QUQ5;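 active = B-score above 5 SD of library B-scores, and initial fluorescence ratio not above library mean plus 5 SD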;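 also: positive B-score marks a calcium rise read as TRPC4 activation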
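Assay system: HEK293 stable line with TRPC4beta plus mu-opioid receptor; schedule: 45 min room-temperature Fluo4 loading, 110 s read; technique: kinetic Fluo4 calcium fluorescence; evaluation: integrated baseline-normalised fluorescence ratio, converted to per-well B score; controls: buffer (low) and maximal DAMGO (high)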
TRPC6 inh = blocks the mouse TRPC6 cation channel; Q61143; HEK293-TRPC6, membrane potential dye, ACh-evoked depolarization; hits give low values; B-score at 10 µM; 1.1% of 310,000 active; AID 2553;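 active = B-score under library mean minus 3 SD, initial fluorescence not abnormally high, positive integrated signal ratio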;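 also: B-score derived from integrated fluorescence ratio over the kinetic read; more negative B-score means stronger inhibition of depolarization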
Target sequence (Q61143 whole entry, looked up): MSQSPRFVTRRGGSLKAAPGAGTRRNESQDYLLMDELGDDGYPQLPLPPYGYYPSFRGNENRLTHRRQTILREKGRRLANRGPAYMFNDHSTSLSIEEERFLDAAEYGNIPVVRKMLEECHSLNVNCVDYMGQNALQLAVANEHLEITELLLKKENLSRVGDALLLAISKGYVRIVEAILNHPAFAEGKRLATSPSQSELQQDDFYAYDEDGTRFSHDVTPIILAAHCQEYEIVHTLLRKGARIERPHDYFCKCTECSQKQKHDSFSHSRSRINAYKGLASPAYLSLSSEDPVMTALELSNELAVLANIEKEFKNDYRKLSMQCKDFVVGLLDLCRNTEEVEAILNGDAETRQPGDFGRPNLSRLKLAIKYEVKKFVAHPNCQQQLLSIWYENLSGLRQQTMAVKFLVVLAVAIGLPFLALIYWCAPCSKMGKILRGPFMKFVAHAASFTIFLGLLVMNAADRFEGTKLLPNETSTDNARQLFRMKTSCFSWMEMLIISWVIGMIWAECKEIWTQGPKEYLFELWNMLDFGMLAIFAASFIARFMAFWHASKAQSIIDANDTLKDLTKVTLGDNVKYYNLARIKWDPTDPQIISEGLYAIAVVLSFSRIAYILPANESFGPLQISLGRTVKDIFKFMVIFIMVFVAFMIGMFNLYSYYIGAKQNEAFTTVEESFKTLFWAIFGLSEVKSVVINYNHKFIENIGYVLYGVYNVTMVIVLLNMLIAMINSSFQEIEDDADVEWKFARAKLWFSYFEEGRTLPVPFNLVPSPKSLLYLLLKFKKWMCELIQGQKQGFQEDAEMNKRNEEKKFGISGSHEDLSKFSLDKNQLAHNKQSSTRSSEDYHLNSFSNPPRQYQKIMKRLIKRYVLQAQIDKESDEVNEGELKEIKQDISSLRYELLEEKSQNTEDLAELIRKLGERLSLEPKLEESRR
TRPC4 inh = inhibitors of mouse TRPC4 channel; B-score at 10 µM; 0.39% of 300,000 active; Q9QUQ5; AID 2247; HEK293 TRPC4beta/mu-opioid, DAMGO-evoked Fluo4 calcium flux; hits give low values;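 active = B-score over 3 SD under the library average, no early fluorescence shift, positive overall ratio signal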
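material = TRPC4beta/mu-opioid receptor HEK293 cell line | probe or stimulus = sequential submaximal and maximal DAMGO stimulation | compound dosing = one concentration per compound | measured by = Fluo4 Ca2+ flux fluorescence | evaluation = integrated fluorescence ratio relative to baseline, converted to per-well B score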
TRPC6 act = mouse TRPC6 channel activation. B-score at 10 µM. AID 2550. 0.13% of 310,000 active. HEK293-TRPC6 membrane potential dye fluorescence; hits give high values;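 active = B-score of the integrated fluorescence ratio above library mean plus 3 SD, and starting fluorescence ratio within library mean plus 5 SD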;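 also: higher score means more depolarization so channel activation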
TRPC4 PAM = allosterically enhances the mouse TRPC4 cation channel; Q9QUQ5; HEK293 TRPC4beta/mu-opioid, DAMGO EC20, Fluo-4 Ca2+ flux; hits give high values; B-score at 10 µM; 0.42% of 310,000 active; AID 2227;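 active = B-score of calcium response area above 5 SD of library B-scores, with initial fluorescence ratio within 5 SD of library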
TRPC4 spec 2 = second check of whether TRPC6 inhibitors also affect mouse TRPC4. shares compounds with TRPC6 inh. 42% of 920 active. AID 2776. HEK293 TRPC4/MOR, membrane potential dye fluorescence; channel activated by saturating DAMGO dose. inhibition, % at 10 µM;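 active = compounds whose fluorescence signal differed from control wells by over 3 SD, either direction, in both duplicate plates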
TRPC4 spec = tests whether TRPC6 inhibitors also affect mouse TRPC4 | shares compounds with TRPC6 inh | HEK293 TRPC4/mu-opioid, membrane potential fluorescence | activity change, negative = inhibition, % at 10 µM | 61% of 920 active;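 active = rise or fall in signal beyond 3 SD of buffer-only wells in both replicate plates, either sign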;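 also: integrated kinetic ratio of fluorescence range over baseline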
HEK293 counter 2 = second counter-screen for TRPC6 inhibitors: parental HEK293 cells. shares compounds with TRPC6 inh. parental HEK293 membrane potential dye fluorescence; maximal acetylcholine challenge after compound addition. signal change vs control, % at 10 µM. 31% of 920 active. AID 2779;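 active = membrane potential signal moving either way by over 3 SD of the maximum-effect control, in both duplicate plates, meaning non-specific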
HEK293 MPD ctr = parental HEK293 nonspecific activity of TRPC6 inhibitors; shares compounds with TRPC6 inh; parental HEK293 membrane potential dye fluorescence; membrane potential signal change, % at 10 µM; 60% of 920 active; AID 2780;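 active = membrane potential signal shifting up or down by more than 3 SD of buffer-only wells, on both duplicate plates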
TRPC6 inh conf = confirmation of mouse TRPC6 inhibitors | 43% of 3,300 active | HEK293-TRPC6, membrane potential dye, ACh-evoked depolarization | AID 488960 | inhibition, % at 10 µM | shares compounds with TRPC6 inh;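 active = fluorescence ratio falls more than 5 SD below the full-stimulation control mean, in both duplicate runs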;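 also: integrated fluorescence ratio of peak minus minimum over baseline after agonist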
TRPC6 act confirm = confirmation of mouse TRPC6 activators | shares compounds with TRPC6 inh | HEK293-TRPC6 membrane potential dye fluorescence, FDSS | activation, % at 10 µM | 11% of 2,800 active;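 active = ratio signal rise beyond 5 SD above unstimulated control wells' mean, seen in both duplicate runs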
Large screens that a line does not name were inactive (follow-up assays come after a bar, where shown).

COc1ccc(-c2nn(CCC#N)cc2C(=O)Nc2ccccc2)cc1OC	none
CCN1CCN(c2cc(N3CCCC3)c([N+](=O)[O-])cc2F)CC1	TRPC4 PAM 17
CCCOc1ccc(C(=O)NC(=S)N2C[C@H]3C[C@H](C2)c2cccc(=O)n2C3)cc1	none
Cn1cc[n+](C)c1P(=S)(c1ccccc1)c1ccccc1	TRPC4 agonist 66
O=[N+]([O-])c1ccc(N2CCCC2)c2ncccc12	none
O=C1OC(c2ccc(Cl)cc2)=N/C1=C\N1CC2CC(C1)c1cccc(=O)n1C2 (stereo not drawn)	none
C=CCSc1nc2c(c(-c3ccsc3)c1C#N)CN(C)CC2	TRPC6 inh -9.97 | TRPC4 spec 2 inactive | TRPC4 spec -18.0% | HEK293 counter 2 inactive | HEK293 MPD ctr -239.0% | TRPC6 inh conf inactive | TRPC6 act confirm inactive
Cc1c(N)c(C)c([N+](=O)[O-])c(C)c1[N+](=O)[O-]	TRPC4 inh -6
CC1=C2C(=O)C3C(CC=C4CC(O)CCC43C)C2CCC12OC1CC(C)CNC1C2C (stereo not drawn)	none
CC[N+](CC)(CC)CCCOC(=O)C(O)(c1ccccc1)C1CCCCC1 (stereo not drawn)	TRPC6 inh -11.8 | TRPC4 spec 2 inactive | TRPC4 spec inactive | HEK293 counter 2 -39.5% | HEK293 MPD ctr inactive | TRPC6 inh conf 97.4% | TRPC6 act confirm inactive
N/C(=N/[N+](=O)[O-])N1CCN(C(=O)c2ccc(Cl)cc2)CC1	none
CN1CCN(c2ccc(NC(=O)Oc3ccccc3)cc2)CC1	none
CC[n+]1c(/C=C/C=C/c2ccc(N(C)C)cc2)sc2ccccc21	none
CC(=O)OC1(c2ccccc2)CCN(C2CCCCC2)CC1C (stereo not drawn)	TRPC4 inh -6
C[N+]1(C)CCC(OC(=O)C(c2ccccc2)c2ccccc2)CC1	TRPC6 inh -7.29 | TRPC4 spec 2 inactive | TRPC4 spec inactive | HEK293 counter 2 -17.5% | HEK293 MPD ctr inactive | TRPC6 inh conf 91.1% | TRPC6 act confirm inactive
COc1ccc(C)cc1NC1=NC(C)(C)CS1	TRPC4 inh -6
CN1CCN(c2ccc([N+](=O)[O-])c(Sc3nncn3C)c2)CC1	none
COc1ccc(OC)c(-n2c(O)c(C=Nc3c(C)n(C)n(-c4ccccc4)c3=O)c(=O)[nH]c2=S)c1	none
COc1ccc2c(c1O)[C@]13CCN(C)[C@H](C2)[C@@H]1CCC(=O)C3	TRPC4 agonist 114
COc1ccccc1CCNC1CCCCCC1	none
CCOP(=O)(OCC)c1ccc(O)cc1	none
CNC(C(=O)c1ccccc1)C(OC(C)C)c1ccc(Cl)cc1 (stereo not drawn)	none
CC/C(=N\Nc1ccccc1)c1c(O)n(C)c(=O)n(C)c1=O	TRPC4 inh -6, TRPC4 PAM 13
Cn1c(O)c(C=NCCN2CCOCC2)c(=O)[nH]c1=S	none
Clc1cccc(N2CCNCC2)n1	none
NC(N)=N/N=C/c1cn(-c2ccccc2)nc1-c1cccs1	TRPC4 agonist 97
CC(N)Cc1c[nH]c2cc3c(cc12)OCCO3 (stereo not drawn)	TRPC4 agonist 143
Cc1cc(N2CCNCC2)nc2ccccc12	TRPC4 PAM 13
CC(C)Cc1nc(N2CCNCC2)c(C#N)c2c1CCC2	TRPC6 inh -10 | TRPC4 spec 2 34% | TRPC4 spec 6.0% | HEK293 counter 2 inactive | HEK293 MPD ctr 14% | TRPC6 inh conf 72% | TRPC6 act confirm inactive
Cc1ccccc1-n1c(-c2ccc([N+](=O)[O-])cc2)nc2ccccc2c1=O	none
Cc1c(P(=S)(c2ccccc2)c2ccccc2)[n+]2ccccc2n1C	none
O=C(Nc1ccccc1)c1cc([N+](=O)[O-])ccc1N1CCNCC1	none
C=C1C[C@]2(O)[C@@]3(C)CCC(=O)C(C)(C)C3=C(O)C(=O)[C@@]2(C)[C@@H]2C(=O)O[C@@](C)(C(=O)OC)C(=O)[C@@]12C	none
CCCCn1c(O)c(C(C)=NCCc2c[nH]c3ccccc23)c(=O)[nH]c1=O	none
O=C(Cc1ccccc1)N1CCN(CCCc2ccccc2)CC1	none
COc1ccc(OC)c(N2C(=O)/C(=C/c3ccco3)C(=O)NC2=S)c1	TRPC4 PAM 10
CC(=O)N1CCC(N2CCCC(C(=O)c3cccc(Cl)c3)C2)CC1 (stereo not drawn)	TRPC6 inh -5.7
O=S(=O)(NC1CN2CCC1CC2)c1ccc(Cl)cc1 (stereo not drawn)	none
COc1ccc(OC)c(C(O)C2CCCCN2)c1 (stereo not drawn)	none
CCC1(C)OC(c2ccccc2)=C/C(=C/C=C2C(=O)NC(=O)NC2=O)O1 (stereo not drawn)	none
O=C(CCN1CCCCC1)Nc1ccc(Cl)cc1C(=O)c1ccccc1	none
CCC(=NCc1ccc(F)cc1)c1c(O)n(C)c(=O)n(C)c1=O	none
C[N+](C)(N)CCOC(=O)C(O)(c1ccccc1)C1CCCCC1 (stereo not drawn)	TRPC6 inh -9.56 | TRPC4 spec 2 inactive | TRPC4 spec inactive | HEK293 counter 2 -39.0% | HEK293 MPD ctr inactive | TRPC6 inh conf 89.0% | TRPC6 act confirm inactive
CNC(C(=O)c1ccccc1)C(OC)c1ccc(C)cc1 (stereo not drawn)	none
COc1cccc(CNCCc2cccc(F)c2)c1OC	none
CN1CCCC(C(=O)c2ccc(Cl)cc2)C1 (stereo not drawn)	TRPC4 agonist 126, TRPC4 inh -9
C[N+]1(C)[C@@H]2CC[C@H]1CC(OC(=O)[C@@H](CO)c1ccccc1)C2 (stereo partly drawn)	TRPC6 inh -7.65 | TRPC4 spec 2 inactive | TRPC4 spec inactive | HEK293 counter 2 -38.0% | HEK293 MPD ctr inactive | TRPC6 inh conf 95.6% | TRPC6 act confirm inactive
CN1C(=O)/C(=C\c2ccc(N3CCCCC3)o2)C(=O)NC1=S	none
N#CC(C#N)=C(C#N)c1ccc(Nc2ccccc2)cc1	TRPC6 inh -8.5 | TRPC4 spec 2 inactive | TRPC4 spec -10% | HEK293 counter 2 inactive | HEK293 MPD ctr inactive | TRPC6 inh conf inactive | TRPC6 act confirm inactive
CC(N)Cc1c[nH]c2ccc(Cl)cc12 (stereo not drawn)	TRPC4 PAM 13
